# Screening data from PubChem.
# The list is not random: actives were taken first. Their share in the collection is about 1.8%.
# STAT3 blocker: STAT3 signaling inhibition; U3A cells, IL-6 STAT3-luciferase reporter, luminescence; host cell line lacks STAT1; inhibition, % at 5.5 µM; 0.89% of 190,000 active; AID 862;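 active = inhibition above the mean inhibition across all screened compounds plus 3 SD, cut at about 44% in these data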;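 note: 0% = DMSO only wells and 100% = 100 µM nifuroxazide control wells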
# STAT3 activator: STAT3 signaling activation. U3A cells, IL-6 STAT3-luciferase reporter, luminescence; 100% = signal with IL-6 EC80 alone. activation (% of control), % at 5.6 µM. 0.91% of 190,000 active. AID 871;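 active = activation above the screen-wide mean of compound activation plus 3 SD, cut at about 130% in these data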;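 note: 0% = background luminescence of wells with medium and substrate only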
#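 System – human U3A cells carrying STAT3-luciferase construct · Probe or stimulus – Interleukin-6, 33 ng/mL · Schedule – compound 1 h, then IL-6 6 h at 37 °C · Signal – luminescence from STAT3-driven luciferase reporter · Evaluation – percent of IL-6-only median luminescence · Benchmarks – IL-6-only high control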
# STAT1 blocker: inhibitors of IFN-gamma induced STAT1 signaling | NIH 3T3 STAT1-luciferase reporter, luminescence | inhibition, % at 5.5 µM | 0.35% of 200,000 active | AID 920;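 active = inhibition above a set limit, the mean inhibition across all tested compounds plus 3 SD, cut at about 34% in these data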;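 note: 0% = IFN-gamma with DMSO and 100% = IFN-gamma with 300 µM nifuroxazide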
# PPC-1+TRAIL kill: PPC-1 cancer cell killing with TRAIL present | PPC-1 cells + TRAIL, ATPLite viability luminescence | cell killing (% activity), % at 4 µM or 5 µM | 0.41% of 220,000 active;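 active = cell killing above 50% in the first pass at 4 µM, then a duplicate retest at 5 µM averaging 50% or more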;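 note: plate controls were cells with TRAIL plus DMSO for no effect and medium-only wells lacking cells for full effect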
# C8 TRAIL sens: caspase-8 TRAIL sensitization. NB7+C8 cells + TRAIL, ATPlite viability luminescence. inhibition (viability loss, TRAIL sensitization), % at 10 µM. 1% of 360,000 active. AID 624354;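 active = compounds causing at least 50% loss of cell viability in the single-dose screen, relative to plate controls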
# PPC1 cytotox: kills PPC-1 cells; shares compounds with PPC-1+TRAIL kill; PPC-1 viability, ATPlite luminescence, overnight; cytotoxicity, % at 5 µM; 50% of 1,200 active; AID 1447;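 active = reconfirmed compounds whose average cytotoxicity reaches 50% or more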;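 note: 0% = DMSO-treated cells and 100% = wells holding medium but no cells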
# Active calls of the source: *; . = no result shown.
SMILES,STAT3 blocker,STAT3 activator,STAT1 blocker,PPC-1+TRAIL kill,C8 TRAIL sens,PPC1 cytotox
Nc1ccc2c(Cl)cc(Cl)cc2c1,.,.,.,.,-9,.
Cc1cc(C(=O)CSc2nnnn2-c2ccc(O)cc2)c(C)n1Cc1ccc2c(c1)OCO2,-2,105,3,35,0,.
Cc1nc2ccc(NC(=O)COc3ccccc3)cc2s1,28,80,-8,1,17,2
Cc1ccccc1OCc1nnc(SCC(=O)Nc2ccc3nc(SCC(=O)NC(C)(C)C)sc3c2)n1C,22,82,-1,-15,18,-13
CCc1c(C)n2nc(C)cc2[nH]c1=O,14,96,1,14,-19,12
CCOC(=O)N1CCN(C(=O)c2cc(-c3ccc(OCC)cc3)nc3ccccc23)CC1,-1,103,-51,82*,89*,83*
O=C1C(Cl)=C(Nc2ccc(O)cc2)C(=O)c2ccccc21,.,.,.,29,89*,30
O=C(N/N=C/c1cc(O)ccc1[N+](=O)[O-])c1ccc2c(c1)OCCO2,.,.,.,80*,89*,83*
N#Cc1cccc(C(=O)C(=O)N2CCN(C(=O)OCc3ccccc3)CC2)c1,.,.,.,.,-10,.
COc1ccc(S(=O)(=O)Nc2ccc3c(c2)C(=O)N([C@H](C)CO)C[C@H](C)[C@@H](CN(C)C(=O)NC2CCCCC2)O3)cc1,.,.,.,.,-16,.
COc1ccc(Cl)cc1C(=O)OCC(=O)Nc1cccnc1Cl,.,.,.,.,-9,.
Oc1cccnc1Sc1cccc(C(F)(F)F)c1,.,.,.,.,14,.
COCCNC(=O)c1ccc2c3n(nc2c1)-c1ccccc1CO3,.,.,.,50*,58*,55*
N/C(=N\OS(=O)(=O)c1ccc(Cl)cc1)c1ccccn1,12,96,-10,.,-6,.
OCCNCC(O)Cn1ccc2ccccc21 (stereo not given),2,102,5,8,-1,6
CCc1ccc(NC(=O)CSc2nc(=O)n(CCN(C)C)c3c2CCCC3)cc1,.,.,.,.,-2,.
O=C(Nc1ccc2ccccc2c1)c1ccccc1[N+](=O)[O-],.,.,.,.,-6,.
CCOc1ccc(NS(=O)(=O)c2ccc3[nH]c(=O)[nH]c3c2)cc1,.,.,.,.,7,.
CC(=O)c1sc2c(c1OC(=O)c1ccc(Cl)cc1Cl)c(=O)n(-c1ccccc1)c(=S)n2-c1ccccc1,.,.,.,29,15,23
CN(C)c1ccc(Nc2nc(-c3cccnc3)cs2)cc1,-6,110,-52,70*,67*,68*
CCc1ccc(/C=N/NC(=O)c2ccccn2)cc1,.,.,.,72*,82*,71*
Clc1ccccc1-c1cnc2sc(NCc3ccc4c(c3)OCO4)nn12,.,.,.,.,5,.
Nc1ccc2nc(-c3ccc(N)c(Cl)c3)[nH]c2c1,35,72,-49,40,31,.
Fc1ccc(-c2nnc(NC3=NCCCCC3)o2)cc1,100*,20,68*,66*,75*,64*
COc1cccc(-c2nc(-c3ccccn3)no2)c1,95*,19,60*,76*,.,81*
SMILES,STAT3 blocker,STAT3 activator,STAT1 blocker,PPC-1+TRAIL kill,C8 TRAIL sens,PPC1 cytotox
COC(=O)c1ccc2nc(NC(=O)C(C)C)sc2c1,32,75,-37,31,25,.
CCn1ccc(C(=O)N2CCN(c3ncccn3)CC2)n1,.,.,.,.,-15,.
Cc1ccc(C2=NNC(=Nc3ccc(F)cc3)SC2)cc1,-3,106,-7,12,15,.
COc1ccc(C(C#N)CC(=O)c2ccc(OCc3ccccc3)c(OC)c2)cc1OC (stereo not given),.,.,.,.,-14,.
CCCNC(=O)C1(C)CCN(C(=O)Cc2ccc3ccccc3c2)C1 (stereo not given),.,.,.,.,-4,.
c1ccc(-c2noc(-c3ccc4c(c3)OCO4)n2)nc1,107*,12,54*,87*,85*,88*
O=C(Nc1ccc2[nH]ccc2c1)c1ccccc1,.,.,.,81*,84*,73*
Cc1cc(NC(=O)CSc2nc3c(cc2C#N)CCC3)no1,.,.,.,.,36,.
Cc1csc(=NC(=O)c2ccccc2)n1C,14,92,-29,18,9,.
O=C1Nc2c(Cl)cc(Cl)cc2C1=O,.,.,.,.,-7,.
Cc1ccc2c(c1)COc1c3ccc(C(=O)NCCO)cc3nn1-2,.,.,.,23,32,.
CC(C)CNC(=O)C1(C)CCCN1Cc1ccc(S(C)(=O)=O)cc1 (stereo not given),.,.,.,.,-11,.
